Activity calls are given as the source filed them.
Assays:
[1] = molecular target: DNA (cytosine-5)-methyltransferase 1 (Homo sapiens) (UniProt P26358); assay: Inhibition of DNMT1 (unknown origin) at 1 to 10 uM; conditions: dose 1-10 µM
[2] = molecular target: Histone-lysine N-methyltransferase EHMT1 (Homo sapiens) (UniProt Q9H9B1); assay: Inhibition of EHMT1 (unknown origin) at 1 to 10 uM; conditions: dose 1-10 µM
HEK-293T [3] = assay: Cytotoxicity against HEK293T cells at 10 uM measured after 4 days by IncuCyte zoom live-cell imaging analysis; format: toxicity, cell-based; conditions: human, 96 h, time 4 day
[4] = molecular target: Protein arginine N-methyltransferase 6 (Homo sapiens) (UniProt Q96LA8); assay: Inhibition of PRMT6 (unknown origin) at 1 to 10 uM; conditions: dose 1-10 µM
Sequence of Protein arginine N-methyltransferase 6 (Homo sapiens) (Q96LA8 whole entry, looked up): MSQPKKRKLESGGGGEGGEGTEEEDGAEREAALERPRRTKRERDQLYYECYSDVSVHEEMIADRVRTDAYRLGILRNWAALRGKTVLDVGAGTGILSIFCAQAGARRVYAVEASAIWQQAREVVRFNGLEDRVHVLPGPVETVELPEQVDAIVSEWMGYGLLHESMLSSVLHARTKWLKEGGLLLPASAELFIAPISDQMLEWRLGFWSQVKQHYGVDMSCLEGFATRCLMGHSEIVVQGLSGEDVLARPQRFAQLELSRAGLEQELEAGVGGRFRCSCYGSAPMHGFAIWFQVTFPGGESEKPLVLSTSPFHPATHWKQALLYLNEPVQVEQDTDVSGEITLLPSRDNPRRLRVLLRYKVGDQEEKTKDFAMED

[5] = molecular target: N-lysine methyltransferase SMYD2 (Homo sapiens) (UniProt Q9NRG4); assay: Inhibition of SMYD2 (unknown origin) at 1 to 10 uM; conditions: dose 1-10 µM
[6] = molecular target: Histone-lysine N-methyltransferase SETD2 (Homo sapiens) (UniProt Q9BYW2); assay: Inhibition of SETD2 (unknown origin) at 1 to 10 uM; conditions: dose 1-10 µM
[7] = molecular target: Histone-lysine N-methyltransferase PRDM9 (Homo sapiens) (UniProt Q9NQV7); assay: Inhibition of FLAG tagged PRDM9 transfected in HEK293T cells assessed as inhibition of trimethylation H3K4 at 10 uM measured after 20 hrs by Western blot analysis; format: cell-based
Sequence of Histone-lysine N-methyltransferase PRDM9 (Homo sapiens) (Q9NQV7 whole entry): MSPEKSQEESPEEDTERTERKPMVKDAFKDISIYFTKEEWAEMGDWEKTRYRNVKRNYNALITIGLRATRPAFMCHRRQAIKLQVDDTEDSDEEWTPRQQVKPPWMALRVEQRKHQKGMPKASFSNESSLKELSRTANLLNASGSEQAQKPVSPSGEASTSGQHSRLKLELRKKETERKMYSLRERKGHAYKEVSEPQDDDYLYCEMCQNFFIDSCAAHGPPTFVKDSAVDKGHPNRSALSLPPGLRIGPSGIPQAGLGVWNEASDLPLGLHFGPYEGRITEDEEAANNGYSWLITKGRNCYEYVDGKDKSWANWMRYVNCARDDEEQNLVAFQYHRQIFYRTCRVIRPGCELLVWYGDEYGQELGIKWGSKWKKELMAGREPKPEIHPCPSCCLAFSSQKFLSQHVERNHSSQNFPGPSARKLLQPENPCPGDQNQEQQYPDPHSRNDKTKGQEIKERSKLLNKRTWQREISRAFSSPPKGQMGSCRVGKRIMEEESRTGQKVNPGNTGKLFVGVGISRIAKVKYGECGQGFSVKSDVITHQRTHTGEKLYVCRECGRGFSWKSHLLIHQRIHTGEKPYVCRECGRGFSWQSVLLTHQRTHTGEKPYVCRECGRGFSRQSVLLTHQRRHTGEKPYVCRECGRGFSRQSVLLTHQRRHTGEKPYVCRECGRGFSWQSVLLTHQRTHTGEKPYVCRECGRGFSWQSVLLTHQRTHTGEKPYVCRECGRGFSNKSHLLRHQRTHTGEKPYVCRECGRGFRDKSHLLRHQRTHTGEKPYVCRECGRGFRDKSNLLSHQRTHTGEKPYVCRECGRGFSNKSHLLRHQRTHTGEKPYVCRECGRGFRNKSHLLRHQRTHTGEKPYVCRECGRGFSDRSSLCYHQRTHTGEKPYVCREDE

Spermatocyte [8] = assay: Induction of meiotic defect in wild type mouse spermatocyte assessed as non homologous synapsis by SYCP1/SYCP3 staining based immunofluorescence assay; format: functional, cell-based
[9] = molecular target: Histone-lysine N-methyltransferase ASH1L (Homo sapiens) (UniProt Q9NR48); assay: Inhibition of ASH1L (unknown origin) at 1 to 10 uM; conditions: dose 1-10 µM
HCC1806 = assay: Cytotoxicity against human HCC1806 cells at upto 30 uM measured for 3 to 6 days by celltiter glo assay; format: functional, cell-based; conditions: time 3-6 day
HEK-293T [10] = assay: Cytotoxicity against HEK293T cells at 3 uM measured after 4 days by IncuCyte zoom live-cell imaging analysis; format: toxicity, cell-based; conditions: human, 96 h, time 4 day
CAL-85-1 = assay: Cytotoxicity against human CAL-85-1 cells at upto 30 uM measured for 3 to 6 days by celltiter glo assay; format: functional, cell-based; conditions: time 3-6 day
[11] = molecular target: Histone-lysine N-methyltransferase 2A (Homo sapiens) (UniProt Q03164); assay: Inhibition of MLL1 (unknown origin) at 1 to 10 uM; conditions: dose 1-10 µM
[12] = molecular target: Histone-lysine N-methyltransferase 2C (Homo sapiens) (UniProt Q8NEZ4); assay: Inhibition of MLL3 (unknown origin) at 1 to 10 uM; conditions: dose 1-10 µM
[13] = molecular target: Histone-lysine N-methyltransferase EHMT2 (Homo sapiens) (UniProt Q96KQ7); assay: Inhibition of G9a (unknown origin) at 1 to 10 uM; conditions: dose 1-10 µM
[14] = molecular target: Protein arginine N-methyltransferase 9 (Homo sapiens) (UniProt Q6P2P2); assay: Inhibition of PRMT9 (unknown origin) at 1 to 10 uM; conditions: dose 1-10 µM
[15] = molecular target: Protein arginine N-methyltransferase 5 (Homo sapiens) (UniProt O14744); assay: Inhibition of PRMT5 (unknown origin) at 1 to 10 uM; conditions: dose 1-10 µM
Spermatocyte [16] = assay: Induction of meiotic defect in wild type mouse spermatocyte assessed as effect on paring of chromosomal homolog by SYCP1/SYCP3 staining based immunofluorescence assay; format: functional, cell-based
MDA-MB-436 = assay: Cytotoxicity against human MDA-MB-436 cells at upto 30 uM measured for 3 to 6 days by celltiter glo assay; format: functional, cell-based; conditions: time 3-6 day
[17] = molecular target: Protein arginine N-methyltransferase 7 (Homo sapiens) (UniProt Q9NVM4); assay: Inhibition of PRMT7 (unknown origin) at 1 to 10 uM; conditions: dose 1-10 µM
HEK-293T [18] = assay: Cytotoxicity against HEK293T cells at 3 uM measured after 24 hrs by IncuCyte zoom live-cell imaging analysis; format: toxicity, cell-based; conditions: human
Outline: (§1)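 HEK293T cells seeded, treated next day with compound for 1 day; cell number counted by live-cell imaging after Vybrant DyeCycle Green staining; mean ± sd, n = 3.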

[19] = molecular target: RNA 5'-monophosphate methyltransferase (Homo sapiens) (UniProt Q7Z5W3); assay: Inhibition of BCDIN3D (unknown origin) at 1 to 10 uM; conditions: dose 1-10 µM
Sequence of RNA 5'-monophosphate methyltransferase (Homo sapiens) (Q7Z5W3 whole entry): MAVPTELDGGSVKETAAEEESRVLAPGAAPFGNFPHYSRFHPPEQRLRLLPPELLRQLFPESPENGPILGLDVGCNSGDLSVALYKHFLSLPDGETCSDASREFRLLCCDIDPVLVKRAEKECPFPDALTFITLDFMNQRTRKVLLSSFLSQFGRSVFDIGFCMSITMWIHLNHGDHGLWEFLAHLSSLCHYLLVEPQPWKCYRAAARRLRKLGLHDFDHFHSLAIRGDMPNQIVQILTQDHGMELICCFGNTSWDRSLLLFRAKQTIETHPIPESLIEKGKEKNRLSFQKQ

[20] = molecular target: Histone-lysine N-methyltransferase KMT5C (Homo sapiens) (UniProt Q86Y97); assay: Inhibition of SUV420H2 (unknown origin) at 1 to 10 uM; conditions: dose 1-10 µM
Sequence of Histone-lysine N-methyltransferase KMT5C (Homo sapiens) (Q86Y97 whole entry, looked up): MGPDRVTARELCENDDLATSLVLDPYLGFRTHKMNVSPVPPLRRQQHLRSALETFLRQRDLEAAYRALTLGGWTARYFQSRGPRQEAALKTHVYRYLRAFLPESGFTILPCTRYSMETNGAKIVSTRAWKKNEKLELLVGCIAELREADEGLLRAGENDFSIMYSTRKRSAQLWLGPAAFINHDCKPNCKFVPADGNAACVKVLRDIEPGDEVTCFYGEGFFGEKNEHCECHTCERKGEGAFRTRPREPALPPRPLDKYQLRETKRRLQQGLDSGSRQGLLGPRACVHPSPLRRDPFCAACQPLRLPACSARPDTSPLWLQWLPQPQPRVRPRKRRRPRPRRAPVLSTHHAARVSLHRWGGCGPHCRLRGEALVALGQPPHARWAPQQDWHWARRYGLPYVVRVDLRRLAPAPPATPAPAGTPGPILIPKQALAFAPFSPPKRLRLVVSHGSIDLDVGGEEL

[21] = molecular target: Histone-lysine N-methyltransferase, H3 lysine-79 specific (Homo sapiens) (UniProt Q8TEK3); assay: Inhibition of DOT1L (unknown origin) at 1 to 10 uM; conditions: dose 1-10 µM
[22] = molecular target: Histone-lysine N-methyltransferase SMYD3 (Homo sapiens) (UniProt Q9H7B4); assay: Inhibition of SMYD3 (unknown origin) at 1 to 10 uM; conditions: dose 1-10 µM
[23] = molecular target: Protein arginine N-methyltransferase 3 (Homo sapiens) (UniProt O60678); assay: Inhibition of PRMT3 (unknown origin) at 1 to 10 uM; conditions: dose 1-10 µM
[24] = molecular target: N-lysine methyltransferase KMT5A (Homo sapiens) (UniProt Q9NQR1); assay: Inhibition of SETD8 (unknown origin) at 1 to 10 uM; conditions: dose 1-10 µM
Sequence of N-lysine methyltransferase KMT5A (Homo sapiens) (Q9NQR1 whole entry): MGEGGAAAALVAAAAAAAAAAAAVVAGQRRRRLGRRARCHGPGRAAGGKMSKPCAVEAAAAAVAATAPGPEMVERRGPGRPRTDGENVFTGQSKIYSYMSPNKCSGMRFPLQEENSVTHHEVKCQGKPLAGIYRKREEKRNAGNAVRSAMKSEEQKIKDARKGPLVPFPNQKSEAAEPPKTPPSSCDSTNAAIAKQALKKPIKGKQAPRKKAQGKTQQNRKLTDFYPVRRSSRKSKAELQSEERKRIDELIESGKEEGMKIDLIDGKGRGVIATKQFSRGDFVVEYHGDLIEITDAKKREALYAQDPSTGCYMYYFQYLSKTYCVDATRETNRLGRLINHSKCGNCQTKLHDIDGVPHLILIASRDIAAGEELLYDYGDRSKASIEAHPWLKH

[25] = molecular target: Histone-lysine N-methyltransferase PRDM9 (Homo sapiens) (UniProt Q9NQV7); assay: Inhibition of PRDM9 (unknown origin) at 1 to 10 uM; conditions: dose 1-10 µM
HCC1143 = assay: Cytotoxicity against human HCC1143 cells at upto 30 uM measured for 3 to 6 days by celltiter glo assay; format: functional, cell-based; conditions: time 3-6 day
[26] = molecular target: Histone-lysine N-methyltransferase SUV39H2 (Homo sapiens) (UniProt Q9H5I1); assay: Inhibition of SUV39H2 (unknown origin) at 1 to 10 uM; conditions: dose 1-10 µM
Sequence of Histone-lysine N-methyltransferase SUV39H2 (Homo sapiens) (Q9H5I1 whole entry): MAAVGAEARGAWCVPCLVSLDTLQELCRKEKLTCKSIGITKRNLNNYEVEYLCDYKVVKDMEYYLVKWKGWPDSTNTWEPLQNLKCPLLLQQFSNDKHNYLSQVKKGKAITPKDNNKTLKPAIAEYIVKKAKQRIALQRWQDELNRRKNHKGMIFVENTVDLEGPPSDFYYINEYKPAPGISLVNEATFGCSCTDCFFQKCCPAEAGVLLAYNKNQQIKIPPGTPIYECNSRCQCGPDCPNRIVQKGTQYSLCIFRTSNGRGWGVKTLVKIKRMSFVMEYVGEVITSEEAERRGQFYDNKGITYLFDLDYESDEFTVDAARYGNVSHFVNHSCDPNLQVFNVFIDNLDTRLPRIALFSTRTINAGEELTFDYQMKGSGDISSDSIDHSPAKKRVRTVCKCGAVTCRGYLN

[27] = molecular target: Histone-lysine N-methyltransferase, H3 lysine-36 specific (Homo sapiens) (UniProt Q96L73); assay: Inhibition of NSD1 (unknown origin) at 1 to 10 uM; conditions: dose 1-10 µM
SK-MM-2 = assay: Cytotoxicity against human SK-MM-2 cells at upto 30 uM measured for 3 to 6 days by celltiter glo assay; format: functional, cell-based; conditions: time 3-6 day
[28] = molecular target: Histone-lysine N-methyltransferase NSD3 (Homo sapiens) (UniProt Q9BZ95); assay: Inhibition of NSD3 (unknown origin) at 1 to 10 uM; conditions: dose 1-10 µM
Sequence of Histone-lysine N-methyltransferase NSD3 (Homo sapiens) (Q9BZ95 whole entry): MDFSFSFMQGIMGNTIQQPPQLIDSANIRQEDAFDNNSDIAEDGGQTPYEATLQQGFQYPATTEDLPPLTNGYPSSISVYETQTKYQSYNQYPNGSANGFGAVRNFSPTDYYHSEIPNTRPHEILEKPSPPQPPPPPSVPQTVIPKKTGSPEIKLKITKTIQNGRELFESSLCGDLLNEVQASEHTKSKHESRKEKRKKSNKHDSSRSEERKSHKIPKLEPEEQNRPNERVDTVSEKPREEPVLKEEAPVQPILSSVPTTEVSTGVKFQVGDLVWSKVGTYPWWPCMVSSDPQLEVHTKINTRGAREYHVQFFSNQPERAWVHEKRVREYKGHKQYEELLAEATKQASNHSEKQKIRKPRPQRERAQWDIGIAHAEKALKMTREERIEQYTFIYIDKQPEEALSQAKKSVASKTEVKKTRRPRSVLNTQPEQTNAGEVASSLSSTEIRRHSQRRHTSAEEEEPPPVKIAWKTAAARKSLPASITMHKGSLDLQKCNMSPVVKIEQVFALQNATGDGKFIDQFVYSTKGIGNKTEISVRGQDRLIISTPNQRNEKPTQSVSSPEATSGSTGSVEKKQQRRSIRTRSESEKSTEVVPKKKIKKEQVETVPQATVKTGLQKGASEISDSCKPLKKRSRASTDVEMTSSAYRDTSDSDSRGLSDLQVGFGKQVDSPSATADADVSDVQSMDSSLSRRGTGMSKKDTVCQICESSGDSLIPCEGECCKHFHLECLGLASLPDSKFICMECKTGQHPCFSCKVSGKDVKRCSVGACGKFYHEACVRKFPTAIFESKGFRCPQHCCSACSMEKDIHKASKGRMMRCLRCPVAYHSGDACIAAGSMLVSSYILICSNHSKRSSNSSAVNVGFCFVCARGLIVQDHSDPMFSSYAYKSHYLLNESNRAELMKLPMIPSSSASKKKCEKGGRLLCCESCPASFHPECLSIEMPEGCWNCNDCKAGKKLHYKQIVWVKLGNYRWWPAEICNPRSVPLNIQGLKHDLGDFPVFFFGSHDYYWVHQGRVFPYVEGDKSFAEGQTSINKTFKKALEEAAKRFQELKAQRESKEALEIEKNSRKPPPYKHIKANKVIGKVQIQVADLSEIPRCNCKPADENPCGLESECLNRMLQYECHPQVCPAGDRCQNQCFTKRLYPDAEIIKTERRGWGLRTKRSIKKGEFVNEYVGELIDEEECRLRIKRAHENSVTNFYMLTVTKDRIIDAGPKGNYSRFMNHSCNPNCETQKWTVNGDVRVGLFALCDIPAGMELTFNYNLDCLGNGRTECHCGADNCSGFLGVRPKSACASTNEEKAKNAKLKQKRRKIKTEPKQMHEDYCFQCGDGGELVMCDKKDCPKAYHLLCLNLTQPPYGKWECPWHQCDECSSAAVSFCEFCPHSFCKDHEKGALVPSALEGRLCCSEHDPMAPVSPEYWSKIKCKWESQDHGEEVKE

[29] = molecular target: Histone-lysine N-methyltransferase PRDM7 (Homo sapiens) (UniProt Q9NQW5); assay: Inhibition of PRDM7 (unknown origin) using biotin-tagged Histone H3 (1 to 25) and 3H-SAM as substrate incubated for 90 mins by topcount plate reader analysis
[30] = molecular target: Histone-lysine N-methyltransferase SETD7 (Homo sapiens) (UniProt Q8WTS6); assay: Inhibition of SETD7 (unknown origin) at 1 to 10 uM; conditions: dose 1-10 µM
Sequence of Histone-lysine N-methyltransferase SETD7 (Homo sapiens) (Q8WTS6 whole entry): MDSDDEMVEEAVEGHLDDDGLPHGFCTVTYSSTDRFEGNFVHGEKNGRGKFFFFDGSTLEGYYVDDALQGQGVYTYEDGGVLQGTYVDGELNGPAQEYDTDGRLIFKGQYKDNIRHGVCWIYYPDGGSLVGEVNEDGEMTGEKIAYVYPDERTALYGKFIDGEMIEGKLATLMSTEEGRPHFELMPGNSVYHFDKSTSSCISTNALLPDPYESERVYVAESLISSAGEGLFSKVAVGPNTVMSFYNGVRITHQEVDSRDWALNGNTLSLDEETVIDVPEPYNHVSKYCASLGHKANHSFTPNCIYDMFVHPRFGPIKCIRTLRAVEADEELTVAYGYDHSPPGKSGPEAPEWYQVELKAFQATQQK

[31] = molecular target: Protein arginine N-methyltransferase 8 (Homo sapiens) (UniProt Q9NR22); assay: Inhibition of PRMT8 (unknown origin) at 1 to 10 uM; conditions: dose 1-10 µM
Sequence of Protein arginine N-methyltransferase 8 (Homo sapiens) (Q9NR22 2-394 limits assumed): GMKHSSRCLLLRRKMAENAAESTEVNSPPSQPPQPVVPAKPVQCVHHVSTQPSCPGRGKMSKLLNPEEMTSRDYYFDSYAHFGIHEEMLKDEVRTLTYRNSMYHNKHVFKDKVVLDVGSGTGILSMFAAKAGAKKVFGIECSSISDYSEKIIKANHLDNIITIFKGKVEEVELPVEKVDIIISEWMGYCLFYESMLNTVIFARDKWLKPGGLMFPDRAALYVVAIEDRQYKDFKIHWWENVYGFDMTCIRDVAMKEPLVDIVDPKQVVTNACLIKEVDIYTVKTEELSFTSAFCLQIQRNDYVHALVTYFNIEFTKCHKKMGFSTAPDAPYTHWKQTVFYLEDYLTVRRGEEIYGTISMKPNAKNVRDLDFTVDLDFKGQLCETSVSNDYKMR

[32] = molecular target: Protein arginine N-methyltransferase 1 (Homo sapiens) (UniProt Q99873); assay: Inhibition of PRMT1 (unknown origin) at 1 to 10 uM; conditions: dose 1-10 µM
[33] = molecular target: Histone-lysine N-methyltransferase NSD2 (Homo sapiens) (UniProt O96028); assay: Inhibition of NSD2 (unknown origin) at 1 to 10 uM; conditions: dose 1-10 µM
[34] = molecular target: DNMT3A2/3L complex (Homo sapiens) (UniProt Q9Y6K1+Q9UJW3); assay: Inhibition of DNMT3A/DNMT3L (unknown origin) at 1 to 10 uM; format: protein-complex assay; conditions: dose 1-10 µM
RPMI-8226 = assay: Cytotoxicity against human RPMI-8226 cells at upto 30 uM measured for 3 to 6 days by celltiter glo assay; format: functional, cell-based; conditions: time 3-6 day
Homo sapiens = species: Homo sapiens; assay: Inhibition of PRC2 (unknown origin) at 1 to 10 uM; conditions: dose 1-10 µM
[35] = molecular target: Histone-lysine N-methyltransferase SUV39H1 (Homo sapiens) (UniProt O43463); assay: Inhibition of SUV39H1 (unknown origin) at 1 to 10 uM; conditions: dose 1-10 µM
[36] = molecular target: Histone-arginine methyltransferase CARM1 (Homo sapiens) (UniProt Q86X55); assay: Inhibition of PRMT4 (unknown origin) at 1 to 10 uM; conditions: dose 1-10 µM
[37] = molecular target: DNMT3B-DNMT3L complex (Homo sapiens) (UniProt Q9UBC3+Q9UJW3); assay: Inhibition of DNMT3B/DNMT3L (unknown origin) at 1 to 10 uM; format: protein-complex assay; conditions: dose 1-10 µM
[38] = molecular target: Histone-lysine N-methyltransferase SETDB1 (Homo sapiens) (UniProt Q15047); assay: Inhibition of SETDB1 (unknown origin) at 1 to 10 uM; conditions: dose 1-10 µM
HEK-293T [39] = assay: Cytotoxicity against HEK293T cells at 10 uM measured after 24 hrs by IncuCyte zoom live-cell imaging analysis; format: toxicity, cell-based; conditions: human; outline: as §1
[40] = molecular target: Histone-lysine N-methyltransferase KMT5B (Homo sapiens) (UniProt Q4FZB7); assay: Inhibition of SUV420H1 (unknown origin) at 1 to 10 uM; conditions: dose 1-10 µM

COc1cc(OC)cc(-c2noc(N3CCN(C)C4(CCN(c5ccccc5)CC4)C3)n2)c1
Non-Toxic: Activity (HEK-293T [10]) | Activity (HEK-293T [18])
Toxic: Activity (HEK-293T [3]) | Activity (HEK-293T [39])
inactive: inhibition [1] | inhibition [2] | inhibition [4] | inhibition [5] | inhibition [6] | inhibition [7] | Activity (Spermatocyte [8]) | inhibition [9] | Activity (HCC1806) | Activity (CAL-85-1) | inhibition [11] | inhibition [12] | inhibition [13] | inhibition [14] | inhibition [15] | Activity (Spermatocyte [16]) | Activity (MDA-MB-436) | inhibition [17] | inhibition [19] | inhibition [20] | inhibition [21] | inhibition [22] | inhibition [23] | inhibition [24] | inhibition [25] | Activity (HCC1143) | inhibition [26] | inhibition [27] | Activity (SK-MM-2) | inhibition [28] | inhibition [29] | inhibition [30] | inhibition [31] | inhibition [32] | inhibition [33] | inhibition [34] | Activity (RPMI-8226) | inhibition (Homo sapiens) | inhibition [35] | inhibition [36] | inhibition [37] | inhibition [38] | inhibition [40]

Reference: ChEMBL document CHEMBL5647699, “Discovery of a chemical probe for PRDM9” (Nat Commun, 2019)
